Source: PubChem
Sampled rows, rich in hits. Any-hit rate of the full collection: about 2.9%.
PAD4 inh – inhibitors of human PAD4; recombinant PAD4, RCA probe fluorescence polarization; inhibition, % at 6.36 µM; 330,000 tested, 0.41% active; AID 485272;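 active means percent inhibition above a cutoff equal to the mean of all tested compounds plus 3 SD, cut at about 15% in these data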;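 further: 0% = PAD4 with RCA probe and DMSO and 100% = probe without PAD4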
mABHD4 FP – ABHD4 (mouse) inhibition, primary FP screen; purified mABHD4, FP-Rh probe fluorescence polarization; 370,000 tested, 0.54% active; inhibition, % at 8.92 µM; AID 720543; Q8VD66;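 active means inhibition exceeding the mean over every tested compound plus 3 SD, cut at about 30% in these data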;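 further: 0% = plate median of compound wells and 100% = S159A mutant with DMSO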
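assay system = mABHD4 protein | compound dosing = single nominal dose of 8.92 µM, 0.89% DMSO final | read-out basis = percent inhibition of probe binding, normalized to plate controls | schedule = Enzyme–compound pre-incubation 45 min, then probe 60 min, both 25 °C | detection = fluorescence polarization, excitation 525 nm, emission 598 nm, BODIPY TMR filters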
TCR CD3 inh – human TCR-CD3 binding inhibition; TAMRA-labeled TCR probe fluorescence, biochemical; 360,000 tested, 0.37% active; AID 651800; inhibition, % at 9.4 µM; in the data active means inhibition above about 19%;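 further: recombinant mutant TCR 2C K166C tagged with TAMRA read by polarization; 0% = receptor in buffer alone and 100% = receptor with positive control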
SIAE inh – blocks human sialic acid acetylesterase; inhibition, % at 9.66 µM; 370,000 tested, 0.69% active; AID 1053197; Q9HAT2; SIAE FP-Rh probe binding, fluorescence polarization;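 active means inhibition above a cutoff: mean of compounds within the control limits plus 3 SD of those, cut at about 17% in these data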;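 further: 0% = plate median of compound wells and 100% = probe without SIAE protein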
HTRA1 inh – HTRA1 (human) protease inhibition | 340,000 tested, 0.5% active | recombinant HTRA1, FP-rhodamine activity-based probe, fluorescence polarization | inhibition, % at 5.96 µM; in the data active means inhibition above about 36%;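 further: 0% = enzyme with DMSO and 100% = wells lacking enzyme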
Target sequence (Q92743 whole entry, looked up): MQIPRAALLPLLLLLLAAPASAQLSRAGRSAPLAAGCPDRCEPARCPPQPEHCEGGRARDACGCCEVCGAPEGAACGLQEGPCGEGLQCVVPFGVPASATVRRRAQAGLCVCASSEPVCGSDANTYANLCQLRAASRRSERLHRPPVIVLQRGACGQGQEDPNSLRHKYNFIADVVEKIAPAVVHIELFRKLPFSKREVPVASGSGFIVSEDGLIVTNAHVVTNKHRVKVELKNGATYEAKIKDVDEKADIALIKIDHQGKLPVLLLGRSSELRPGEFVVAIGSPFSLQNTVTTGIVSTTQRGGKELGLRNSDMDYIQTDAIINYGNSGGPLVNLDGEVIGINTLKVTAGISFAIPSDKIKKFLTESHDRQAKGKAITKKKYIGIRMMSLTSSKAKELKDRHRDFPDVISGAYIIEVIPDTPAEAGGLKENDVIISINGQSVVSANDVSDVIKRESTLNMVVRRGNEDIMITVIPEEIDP
PRMT1 inh – blocks human protein arginine methyltransferase 1; Q99873; recombinant PRMT1, activity-based probe fluorescence polarization; inhibition, % at 2.79 µM; 370,000 tested, 1.3% active; AID 652257;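 active means inhibition above about 21% made by adding two undisclosed values, limit read from the data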
* = called active by the depositor.

How did O=C(C1CCN(c2cncnc2)CC1)N1CCCC1 do in these assays?
mABHD4 FP: 2; SIAE inh: 1; PRMT1 inh: -1

How did CCCS(=O)(=O)c1c(S(=O)(=O)CCC)c2c(C)cccn2c1C(N)=O do in these assays?
PAD4 inh: -2; mABHD4 FP: 0; TCR CD3 inh: 8; SIAE inh: -2; HTRA1 inh: -2; PRMT1 inh: 2

How did S=c1[nH]nc(-c2cc3c(s2)-c2ccccc2CC3)o1 do in these assays?
PAD4 inh: 5; mABHD4 FP: 11; TCR CD3 inh: 6; SIAE inh: -32; HTRA1 inh: -8; PRMT1 inh: 22*

Results for Oc1ccc(N2CCN(C(c3cccs3)c3nnnn3CCc3ccccc3)CC2)cc1 (stereo not given) ?
PAD4 inh: 2; mABHD4 FP: 10; TCR CD3 inh: -8; SIAE inh: 3; HTRA1 inh: 9; PRMT1 inh: 22*

What do the screens show for `Cc1c(C)n(CCc2ccccc2)c2ncnc(NN)c12`?
PAD4 inh: -1; mABHD4 FP: 3; TCR CD3 inh: -5; SIAE inh: 1; HTRA1 inh: 0; PRMT1 inh: -4

How did CC(C)N1CC2=C(OC(N)=C(C#N)C2c2cccnc2)/C(=C/c2cccnc2)C1 (stereo not given) do in these assays?
PAD4 inh: 16*; mABHD4 FP: 11; TCR CD3 inh: -6; SIAE inh: 0; HTRA1 inh: 5; PRMT1 inh: 2

What do the screens show for `CCOC(=O)c1c2c(c(=S)n(-c3ccccc3)c1N)CCC2`?
PAD4 inh: -6; mABHD4 FP: 17; TCR CD3 inh: 1; SIAE inh: 7; HTRA1 inh: 13; PRMT1 inh: -1

What do the screens show for `Cc1sc2nc(SCC(=O)c3ccc(O)c(O)c3)n(C)c(=O)c2c1C`?
mABHD4 FP: 27; SIAE inh: -25; PRMT1 inh: 4

Results for O=C1C(Cl)=C(N2CCOCC2)C(=O)N1c1cccc(Cl)c1 ?
PAD4 inh: -1; mABHD4 FP: 9; TCR CD3 inh: 1; SIAE inh: 3; HTRA1 inh: -3; PRMT1 inh: 22*

Results for O=C(NCCO)c1cc2ccccc2cc1O ?
PAD4 inh: -4; mABHD4 FP: 4; TCR CD3 inh: 2; SIAE inh: 5; HTRA1 inh: 5; PRMT1 inh: -3

How did Cc1ccc(S(=O)(=O)N2CN(Cc3ccco3)c3nc4ccccc4nc32)cc1 do in these assays?
PAD4 inh: 16*; mABHD4 FP: -9; TCR CD3 inh: 3; SIAE inh: -4; HTRA1 inh: -20; PRMT1 inh: 10

How did N#CCCN(C(=O)CSc1ccc2c(c1)OCCO2)c1ccccc1 do in these assays?
PAD4 inh: 7; mABHD4 FP: -5; TCR CD3 inh: -5; SIAE inh: 5; HTRA1 inh: 9; PRMT1 inh: 22*

Results for CCOC(=O)CNC(=O)c1sc(NC(=O)c2ccccc2F)nc1C ?
PAD4 inh: -1; mABHD4 FP: 4; TCR CD3 inh: 3; SIAE inh: 1; HTRA1 inh: 4; PRMT1 inh: 4

What do the screens show for `CCN(CC)C(=O)c1sc2nc(N3CCOCC3)c3c(c2c1N)CCCC3`?
PAD4 inh: -1; mABHD4 FP: 8; TCR CD3 inh: -3; SIAE inh: 3; HTRA1 inh: -9; PRMT1 inh: 24*

What do the screens show for `On1onc2c3cc(-c4ccccc4)nc3ccc21`?
PAD4 inh: 1; mABHD4 FP: -18; TCR CD3 inh: 0; SIAE inh: 18*; HTRA1 inh: 2; PRMT1 inh: -4

Results for CC1=CC(C)(C)Nc2ccc(OC(=O)CN3C(=O)c4ccccc4C3=O)cc21 ?
PAD4 inh: -5; mABHD4 FP: 18; TCR CD3 inh: -2; SIAE inh: 4; HTRA1 inh: -1; PRMT1 inh: -1

How did O=C1C(C=Nc2ccccc2O)=C(O)c2ccccc21 do in these assays?
PAD4 inh: -8; mABHD4 FP: 21; TCR CD3 inh: -1; SIAE inh: -2; HTRA1 inh: -4; PRMT1 inh: 3

What do the screens show for `Cc1ccc2nc(Cl)c3nnnn3c2c1`?
PAD4 inh: 22*; HTRA1 inh: 2

What do the screens show for `CN1CCN(C(=O)CCC(=O)NCc2ccc(F)cc2)CC1`?
PAD4 inh: 1; mABHD4 FP: -2; TCR CD3 inh: 3; SIAE inh: -8; HTRA1 inh: 2; PRMT1 inh: 3

Results for CCCc1cc(=O)[nH]c(SCC(=O)c2ccc(S(=O)(=O)N3CCCC3)cc2)n1 ?
PAD4 inh: -1; mABHD4 FP: 4; TCR CD3 inh: 10; SIAE inh: -5; HTRA1 inh: -6; PRMT1 inh: 22*

What do the screens show for `CCC(C)CNC(=O)CN1C(=O)C2CCCCN2C(=O)c2ccccc21` (stereo not given)?
mABHD4 FP: -4; SIAE inh: -1; PRMT1 inh: 1

Results for O=C(CSc1nnc(SCc2cccc3ccccc23)s1)Nc1ccccc1-c1ccccc1 ?
mABHD4 FP: -5; SIAE inh: -2; PRMT1 inh: -2

What do the screens show for `CCN(CC)c1ccc(C=Nc2cc(C)ccc2C)c(O)c1`?
PAD4 inh: -3; mABHD4 FP: 7; TCR CD3 inh: 13; SIAE inh: 2; HTRA1 inh: 0; PRMT1 inh: -3

What do the screens show for `Cc1ccc(S(=O)(=O)N2CCC(C(=O)N3CCCCCCC3)CC2)cc1C`?
mABHD4 FP: -2; TCR CD3 inh: -7; SIAE inh: 0; HTRA1 inh: -3; PRMT1 inh: 3

What do the screens show for `COC(=O)C1=C(C)N(C)C(=NCc2ccc(OC)cc2)NC1c1cccc(F)c1` (stereo not given)?
mABHD4 FP: 9; TCR CD3 inh: 16; SIAE inh: 4; PRMT1 inh: -3

How did CC(=O)N1CCN(C(=O)CCn2nnc3ccccc32)CC1 do in these assays?
mABHD4 FP: 3; SIAE inh: 2; PRMT1 inh: -1

What do the screens show for `Cc1ccc(-c2cc(-c3nnc(SCC(=O)Nc4nccs4)n3N)[nH]n2)cc1`?
mABHD4 FP: -2; SIAE inh: -5; PRMT1 inh: -1

What do the screens show for `O=C(NCCN1CCC(Cc2ccccc2)CC1)C1CCCN(S(=O)(=O)c2ccccc2[N+](=O)[O-])C1` (stereo not given)?
mABHD4 FP: 6; SIAE inh: 2; PRMT1 inh: 3

What do the screens show for `O=C(Nc1ccccc1SC(=O)c1ccccc1)c1ccccc1`?
mABHD4 FP: -13; TCR CD3 inh: 3; SIAE inh: 3; HTRA1 inh: 4; PRMT1 inh: 94*

How did Cc1ccc(-c2nc(C3CCCN(S(=O)(=O)c4ccccc4)C3)no2)cc1 (stereo not given) do in these assays?
mABHD4 FP: 3; SIAE inh: -6; PRMT1 inh: 1
